Laboratory results: ChEMBL document CHEMBL3808334, “Synthesis and in vitro evaluation of novel triazine analogues as anticancer agents and their interaction studies with bovine serum albumin” (Eur J Med Chem, 2016)

Columns and labels:
[1] = Growth inhibition of human HL-60(TB) cells incubated for 48 hrs by sulforhodamine B assay; format: functional; conditions: HL-60, 48 h
Summary of the method: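 Five-concentration, 48 h SRB screen (10-fold or ½-log dilutions from a 400× DMSO concentrate; 24 h preincubation at 37 °C, 5% CO₂; time-zero plate; A515). GI50 was solved from (Ti−Tz)/(C−Tz)×100 = 50. TGI was taken where Ti = Tz, and LC50 from (Ti−Tz)/[…].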

[2] = Growth inhibition of human SF268 cells incubated for 48 hrs by sulforhodamine B assay; format: functional; conditions: SF-268, 48 h
Summary of the method: (§1)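 Cells were plated at 5,000–40,000 per well according to doubling time and preincubated 24 h at 37 °C in 5% CO2; time-zero plates were then TCA-fixed. Five concentrations (10-fold or ½-log dilutions, DMSO stock) were incubated 48 h. Cells were TCA-fixed, stained with 0.4% SRB and read at 515 nm. GI50 was taken where [(Ti−Tz)/(C−Tz)]×100 = 50.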

[3] = Growth inhibition of human LOXIMVI cells incubated for 48 hrs by sulforhodamine B assay; format: functional; conditions: LOX IMVI; summary of the method: as §1
MDA-MB-435 = assay: Growth inhibition of human MDA-MB-435 cells incubated for 48 hrs by sulforhodamine B assay; format: functional; conditions: MDA-MB-435, 48 h; summary of the method: as §1
[4] = Growth inhibition of human Hs 578T cells incubated for 48 hrs by sulforhodamine B assay; format: functional; summary of the method: as §1
[5] = Growth inhibition of human BT549 cells incubated for 48 hrs by sulforhodamine B assay; format: functional; conditions: BT-549, 48 h
Summary of the method: (§2)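 Five-dose assay: five concentrations from 10-fold or ½-log serial dilutions. Cells are plated at 5,000–40,000 per well according to doubling time, grown 24 h, then exposed 48 h at 37 °C, 5% CO₂. Fixed with cold 50% TCA (final addition) for 60 min at 4 °C and stained with 0.4% SRB in 1% acetic acid. Bound dye is solubilized in 10 mM Tris base and read at 515 nm. GI₅₀ is where [(Ti−Tz)/(C−Tz)]×100 = 50, with a time-zero plate as Tz.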

SK-MEL-5 = assay: Growth inhibition of human SK-MEL-5 cells assessed as cell growth at 10^-8 M incubated for 48 hrs by sulforhodamine B assay; format: functional; conditions: SK-MEL-5, 48 h, read-out: Activity
NCI/ADR-RES = assay: Growth inhibition of human NCI/ADR-RES cells assessed as cell growth at 10^-5 M incubated for 48 hrs by sulforhodamine B assay; format: functional; conditions: read-out: Activity
786-0 = assay: Growth inhibition of human 786-0 cells assessed as cell growth at 10^-5 M incubated for 48 hrs by sulforhodamine B assay; format: functional; conditions: 786-0, 48 h, read-out: Activity; summary of the method: as §2
[6] = Growth inhibition of human Hs 578T cells assessed as cell growth at 10^-8 M incubated for 48 hrs by sulforhodamine B assay; format: functional; conditions: read-out: Activity
[7] = Growth inhibition of human HL-60(TB) cells assessed as cell growth at 10^-7 M incubated for 48 hrs by sulforhodamine B assay; format: functional; conditions: HL-60, 48 h, read-out: Activity
Summary of the method: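 Cells plated at 5,000–40,000/well according to doubling time and preincubated 24 h at 37 °C, 5% CO₂, with time-zero plates TCA-fixed. Drugs were kept as DMSO concentrates at 400× the top concentration and diluted in medium with 50 µg/ml gentamicin. Five 10-fold or ½-log dilutions were run for 48 h, followed by SRB staining and A515. Percent growth = (Ti−Tz)/(C−Tz)×100, or (Ti−Tz)/Tz×100 when Ti<Tz.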

[8] = Growth inhibition of human HOP62 cells assessed as cell growth at 10^-7 M incubated for 48 hrs by sulforhodamine B assay; format: functional; conditions: HOP-62, 48 h, read-out: Activity
[9] = Growth inhibition of human HOP92 cells assessed as cell growth at 10^-7 M incubated for 48 hrs by sulforhodamine B assay; format: functional; conditions: HOP-92, 48 h, read-out: Activity
[10] = Growth inhibition of human Hs 578T cells assessed as cell growth at 10^-5 M incubated for 48 hrs by sulforhodamine B assay; format: functional; conditions: read-out: Activity
[11] = Growth inhibition of human SNB75 cells assessed as cell growth at 10^-7 M incubated for 48 hrs by sulforhodamine B assay; format: functional; conditions: SNB-75, 48 h, read-out: Activity
M14 = assay: Growth inhibition of human M14 cells assessed as cell growth at 10^-4 M incubated for 48 hrs by sulforhodamine B assay; format: functional; conditions: M14, 48 h, read-out: Activity
[12] = Growth inhibition of human UACC257 cells assessed as cell growth at 10 uM incubated for 48 hrs by sulforhodamine B assay; format: functional; conditions: UACC-257, 48 h, read-out: Activity
ACHN = assay: Growth inhibition of human ACHN cells assessed as cell growth at 10^-7 M incubated for 48 hrs by sulforhodamine B assay; format: functional; conditions: read-out: Activity; summary of the method: as §2
[13] = Growth inhibition of human UACC62 cells assessed as cell growth at 10^-6 M incubated for 48 hrs by sulforhodamine B assay; format: functional; conditions: UACC-62, 48 h, read-out: Activity
[14] = Growth inhibition of human OVCAR8 cells assessed as cell growth at 10^-6 M incubated for 48 hrs by sulforhodamine B assay; format: functional; conditions: OVCAR-8, 48 h, read-out: Activity
[15] = Growth inhibition of human SKOV3 cells assessed as cell growth at 10^-6 M incubated for 48 hrs by sulforhodamine B assay; format: functional; conditions: SK-OV-3, 48 h, read-out: Activity
Albumin = Albumin (Bos taurus, UniProt P02769); assay: Binding affinity to bovine serum albumin assessed as binding constant in absorption spectra by Benesie-Hildebrand plot analysis; format: ADME; conditions: cattle, isolated protein
Summary of the method: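 BSA, 10 µM, in 0.1 M phosphate buffer pH 7.4, titrated with compound (0–20 µM per the figure; diluted from 10⁻³ mol L⁻¹ DMSO stocks). Run at 300 K in a 1 cm quartz cell. UV spectra taken 200–800 nm after 5 min equilibration; fluorescence excited at 280 nm, emission 351 nm, slit 10 nm. K is the intercept/slope ratio of a linear fit of 1/(A₀−A) or 1/(F₀−F) vs 1/[compound].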

[16] = read-out: LC50 (the source's name)
[17] = read-out: pLC50 (the source's name) (converted)

Albumin, sequence (P02769 whole entry): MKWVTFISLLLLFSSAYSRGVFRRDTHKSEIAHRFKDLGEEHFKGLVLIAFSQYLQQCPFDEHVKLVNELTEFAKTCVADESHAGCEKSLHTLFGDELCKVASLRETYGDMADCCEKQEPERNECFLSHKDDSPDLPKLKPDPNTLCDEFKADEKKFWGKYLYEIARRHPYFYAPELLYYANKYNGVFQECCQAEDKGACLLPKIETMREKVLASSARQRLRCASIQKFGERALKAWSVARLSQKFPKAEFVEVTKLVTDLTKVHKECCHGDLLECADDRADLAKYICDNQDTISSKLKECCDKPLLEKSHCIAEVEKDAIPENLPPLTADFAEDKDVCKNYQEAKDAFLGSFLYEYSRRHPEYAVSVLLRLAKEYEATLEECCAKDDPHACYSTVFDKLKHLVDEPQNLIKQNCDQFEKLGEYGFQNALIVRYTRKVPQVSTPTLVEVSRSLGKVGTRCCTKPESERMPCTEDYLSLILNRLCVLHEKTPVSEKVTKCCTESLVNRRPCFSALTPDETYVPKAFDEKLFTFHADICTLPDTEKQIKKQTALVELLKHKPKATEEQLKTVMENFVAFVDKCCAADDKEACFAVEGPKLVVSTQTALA

## Clc1ccc(-c2nc(Nc3ccc(-c4nc5ccccc5[nH]4)cc3)nc(N3CCOCC3)n2)cc1
[1]; read-out: GI50
  GI50: 216 nM
[1]; read-out: TGI
  TGI: 567 nM
[1]; read-out: pGI50 (converted)
  GI50: 214 nM
[1]; read-out: pTGI (converted)
  TGI: 562 nM
[2]; read-out: GI50
  GI50: 311 nM
[2]; read-out: TGI
  TGI: 1080 nM
[2]; read-out: pGI50 (converted)
  GI50: 309 nM
[2]; read-out: pTGI (converted)
  TGI: 1070 nM
[3]; read-out: GI50
  GI50: 189 nM
[3]; read-out: pGI50 (converted)
  GI50: 191 nM
MDA-MB-435; read-out: GI50
  GI50: 596 nM
MDA-MB-435; read-out: TGI
  TGI: 1860 nM
MDA-MB-435; read-out: pGI50 (converted)
  GI50: 603 nM
MDA-MB-435; read-out: pTGI (converted)
  TGI: 1860 nM
[4]; read-out: GI50
  GI50: 700 nM
[4]; [16]
  CC50: > 100000 nM
[4]; read-out: TGI
  TGI: 3020 nM
[4]; read-out: pGI50 (converted)
  GI50: 708 nM
[4]; [17]
  CC50: > 100000 nM
[4]; read-out: pTGI (converted)
  TGI: 3020 nM
[5]; read-out: GI50
  GI50: 1730 nM
[5]; read-out: TGI
  TGI: 3680 nM
[5]; read-out: pGI50 (converted)
  GI50: 1740 nM
[5]; read-out: pTGI (converted)
  TGI: 3720 nM
SK-MEL-5
  growth at 0.01 µM: 100%
NCI/ADR-RES
  growth at 10 µM: -72%
786-0
  growth at 10 µM: -87%
[6]
  growth at 0.01 µM: 90%
[7]
  growth at 0.1 µM: 90%
[8]
  growth at 0.1 µM: 93%
[9]
  growth at 0.1 µM: 89%
[10]
  growth at 10 µM: -47%
[11]
  growth at 0.1 µM: 79%
M14
  growth at 100 µM: -35%
[12]
  growth at 10 µM: -82.5%
ACHN
  growth at 0.1 µM: 99%
[13]
  growth at 1 µM: -53%
[14]
  growth at 1 µM: 57%
[15]
  growth at 1 µM: 102%
Albumin
  K: 1 ×10⁵ /M

## c1ccc2[nH]c(-c3ccc(Nc4nc(N5CCCCC5)nc(N5CCOCC5)n4)cc3)nc2c1
[1]; read-out: GI50
  GI50: 2420 nM
[1]; read-out: LC50
  LC50: > 100000 nM
[1]; read-out: TGI
  TGI: 5800 nM
[1]; read-out: pGI50 (converted)
  GI50: 2400 nM
[1]; read-out: pLC50 (converted)
  LC50: > 100000 nM
[1]; read-out: pTGI (converted)
  TGI: 5750 nM
[2]; read-out: GI50
  GI50: 3210 nM
[2]; [16]
  CC50: > 100000 nM
[2]; read-out: TGI
  TGI: 20100 nM
[2]; read-out: pGI50 (converted)
  GI50: 3240 nM
[2]; [17]
  CC50: > 100000 nM
[2]; read-out: pTGI (converted)
  TGI: 20000 nM
[3]; read-out: GI50
  GI50: 1750 nM
[3]; [16]
  CC50: 7310 nM
[3]; read-out: TGI
  TGI: 3580 nM
[3]; read-out: pGI50 (converted)
  GI50: 1740 nM
[3]; [17]
  CC50: 7240 nM
[3]; read-out: pTGI (converted)
  TGI: 3550 nM
MDA-MB-435; read-out: GI50
  GI50: 2060 nM
MDA-MB-435; [16]
  CC50: > 100000 nM
MDA-MB-435; read-out: TGI
  TGI: 4590 nM
MDA-MB-435; read-out: pGI50 (converted)
  GI50: 2040 nM
MDA-MB-435; [17]
  CC50: > 100000 nM
MDA-MB-435; read-out: pTGI (converted)
  TGI: 4570 nM
[4]; read-out: GI50
  GI50: 2560 nM
[4]; [16]
  CC50: > 100000 nM
[4]; read-out: TGI
  TGI: 8610 nM
[4]; read-out: pGI50 (converted)
  GI50: 2570 nM
[4]; [17]
  CC50: > 100000 nM
[4]; read-out: pTGI (converted)
  TGI: 8510 nM
[5]; read-out: GI50
  GI50: 2070 nM
[5]; [16]
  CC50: 92700 nM
[5]; read-out: TGI
  TGI: 5200 nM
[5]; read-out: pGI50 (converted)
  GI50: 2090 nM
[5]; [17]
  CC50: 93300 nM
[5]; read-out: pTGI (converted)
  TGI: 5250 nM
SK-MEL-5
  growth at 0.01 µM: 97%
NCI/ADR-RES
  growth at 10 µM: 28%
786-0
  growth at 10 µM: -78%
[6]
  growth at 0.01 µM: 96%
[7]
  growth at 0.1 µM: 100%
[8]
  growth at 0.1 µM: 96%
[9]
  growth at 0.1 µM: 93%
[10]
  growth at 10 µM: -6%
[11]
  growth at 0.1 µM: 74%
M14
  growth at 100 µM: -70%
[12]
  growth at 10 µM: -19.3%
ACHN
  growth at 0.1 µM: 95%
[13]
  growth at 1 µM: 92%
[14]
  growth at 1 µM: 93%
[15]
  growth at 1 µM: 102%
Albumin
  K: 9.7 ×10⁴ /M
